Measured values reported in ChEMBL document CHEMBL1124320, “2,2-Difluoro-5-hexyne-1,4-diamine: a potent enzyme-activated inhibitor of ornithine decarboxylase” (J Med Chem, 1989).

Legend:
[1] = target: ornithine decarboxylase (Rattus norvegicus) (UniProt P09057); experiment: Time of half-inactivation of ornithine decarboxylase extrapolated to infinite inhibitor concentration was determined; details: in vitro
Ornithine decarboxylase = target: T1, Ornithine decarboxylase (Rattus norvegicus, UniProt P09057); experiment: In vitro inhibition against ornithine decarboxylase
T1 sequence (P09057 whole entry): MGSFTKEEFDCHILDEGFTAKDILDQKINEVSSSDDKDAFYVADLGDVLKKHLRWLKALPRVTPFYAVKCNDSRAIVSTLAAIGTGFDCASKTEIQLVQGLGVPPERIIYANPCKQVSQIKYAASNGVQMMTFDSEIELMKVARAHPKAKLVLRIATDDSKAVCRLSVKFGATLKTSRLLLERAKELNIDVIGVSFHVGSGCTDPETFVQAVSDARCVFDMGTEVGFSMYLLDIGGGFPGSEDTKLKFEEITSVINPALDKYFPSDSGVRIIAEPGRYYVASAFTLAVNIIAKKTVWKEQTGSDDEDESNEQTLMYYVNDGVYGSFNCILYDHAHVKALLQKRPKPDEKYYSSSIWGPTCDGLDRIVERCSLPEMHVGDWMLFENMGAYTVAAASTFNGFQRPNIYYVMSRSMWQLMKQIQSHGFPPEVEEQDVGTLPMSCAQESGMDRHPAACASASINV
Procedure, shortened: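 Time-dependent inactivation of partially purified rat liver ODC (thioacetamide-induced, acid treatment at pH 4.6). Enzyme incubated at 37 °C in 30 mM phosphate pH 7.1, 5 mM DTT and 0.1 mM pyridoxal phosphate with varied inhibitor concentrations. Aliquots were assayed at intervals. Half-inactivation times were plotted against 1/[I] (Kitz–Wilson, least-squares fit) to give apparent K_I and τ1/2.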

[2] = In vitro inhibition against rat aorta semicarbazide-sensitive amine oxidase; format: tissue-based
[3] = target: T2, S-adenosylmethionine decarboxylase proenzyme (Homo sapiens) (UniProt P17707)
T2 sequence (whole entry): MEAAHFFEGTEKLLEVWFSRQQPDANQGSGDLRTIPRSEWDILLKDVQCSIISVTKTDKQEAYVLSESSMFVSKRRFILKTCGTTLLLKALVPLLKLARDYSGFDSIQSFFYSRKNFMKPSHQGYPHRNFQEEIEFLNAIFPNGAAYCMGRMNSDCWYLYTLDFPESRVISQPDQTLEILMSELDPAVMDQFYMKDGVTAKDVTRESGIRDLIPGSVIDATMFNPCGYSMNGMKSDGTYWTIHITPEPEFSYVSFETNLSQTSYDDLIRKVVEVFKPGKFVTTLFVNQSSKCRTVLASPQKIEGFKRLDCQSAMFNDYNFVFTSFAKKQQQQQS

| Ka [3] | SMILES | half-inactivation time [1] | Ki (Ornithine decarboxylase) | Ki [2] |
| --- | --- | --- | --- | --- |
| – | C#C[C@@H](N)CC[C@H](C)N | 1.7 min | 3 µM | – |
| – | C#CC(N)CC(F)(F)CN (stereo unspecified) | – | – | 0.1 µM |
| – | NCCCC(N)(CF)C(=O)O (stereo unspecified) | 2.6 min | 2.7 µM | – |
| 16 µM | NCCCCN | – | – | – |
